Assay results: ChEMBL document CHEMBL2346563, “A series of nonsecosteroidal vitamin D receptor agonists for osteoporosis therapy” (Bioorg Med Chem, 2013)
Blank lines part the entries; values can stand above or below the compound they belong to.

Assays:
[1] = tested on: Rattus norvegicus; test: Toxicity in ovariectomized immatured Sprague-Dawley rat osteoporosis model assessed as effect on serum calcium level at 30 ng/kg, po once daily for 5 times per week for 4 weeks relative to control; assay type: organism-based; details: in vivo, 3e-05 mg/kg, 672 h
How it was run: (§1)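 Ovariectomized female 8-week-old Sprague–Dawley rats, n = 6 per group. Oral dosing five times per week for 4 weeks in medium-chain triglyceride (1 mL/kg). Vehicle-treated OVX and sham rats served as controls. Abdominal aortic blood drawn under ether 24 h after the last dose; serum calcium measured by autoanalyzer. ΔCa (%) = (treated − vehicle)/vehicle × 100. Mean ± SE.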

[2] = tested on: Rattus norvegicus; test: Toxicity in ovariectomized immatured Sprague-Dawley rat osteoporosis model assessed as effect on serum calcium level at 10 ng/kg, po once daily for 5 times per week for 4 weeks relative to control; assay type: organism-based; details: in vivo, 1e-05 mg/kg, 672 h; how it was run: as §1
[3] = tested on: Rattus norvegicus; test: Prevention of bone mineral density loss in ovariectomized immatured Sprague-Dawley rat osteoporosis model at 30 ng/kg, po once daily for 5 times per week for 4 weeks relative to control; assay type: functional
How it was run: (§2)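 Female 8-week-old Sprague–Dawley (Crj: CD (SD)) rats, ovariectomized or sham-operated, n = 6 per group. From one day after surgery, oral dosing five times per week for 4 weeks; vehicle was medium-chain triglyceride at 1 mL/kg. Distal femur BMD read by dual-energy X-ray absorptiometry 24 h after the last dose. ΔBMD (%) = (treated − vehicle)/(sham − vehicle) × 100. Mean ± SE.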

[4] = tested on: Rattus norvegicus; test: Prevention of bone mineral density loss in ovariectomized immatured Sprague-Dawley rat osteoporosis model at 10 ng/kg, po once daily for 5 times per week for 4 weeks relative to control; assay type: functional; how it was run: as §2
[5] = tested on: Rattus norvegicus; test: Prevention of bone mineral density loss in ovariectomized immatured Sprague-Dawley rat osteoporosis model administered orally once daily for 5 times per week for 4 weeks; assay type: functional, organism-based; how it was run: as §2
[6] = tested on: Rattus norvegicus; test: Toxicity in ovariectomized immatured Sprague-Dawley rat osteoporosis model assessed as effect on serum calcium level at 320 ng/kg, po once daily for 5 times per week for 4 weeks relative to control; assay type: organism-based; details: in vivo, 0.00032 mg/kg, 672 h; how it was run: as §1
[7] = tested on: Rattus norvegicus; test: Toxicity in ovariectomized immatured Sprague-Dawley rat osteoporosis model assessed as effect on serum calcium level at 80 ng/kg, po once daily for 5 times per week for 4 weeks relative to control; assay type: organism-based; details: in vivo, 8e-05 mg/kg, 672 h; how it was run: as §1
[8] = tested on: Rattus norvegicus; test: Toxicity in ovariectomized immatured Sprague-Dawley rat osteoporosis model assessed as effect on serum calcium level at 20 ng/kg, po once daily for 5 times per week for 4 weeks relative to control; assay type: organism-based; details: in vivo, 2e-05 mg/kg, 672 h; how it was run: as §1
[9] = tested on: Rattus norvegicus; test: Prevention of bone mineral density loss in ovariectomized immatured Sprague-Dawley rat osteoporosis model at 320 ng/kg, po once daily for 5 times per week for 4 weeks relative to control; assay type: functional; how it was run: as §2
[10] = tested on: Rattus norvegicus; test: Prevention of bone mineral density loss in ovariectomized immatured Sprague-Dawley rat osteoporosis model at 80 ng/kg, po once daily for 5 times per week for 4 weeks relative to control; assay type: functional; how it was run: as §2
[11] = tested on: Rattus norvegicus; test: Prevention of bone mineral density loss in ovariectomized immatured Sprague-Dawley rat osteoporosis model at 20 ng/kg, po once daily for 5 times per week for 4 weeks relative to control; assay type: functional; how it was run: as §2
[12] = tested on: Rattus norvegicus; test: Toxicity in ovariectomized matured Sprague-Dawley rat osteoporosis model assessed as effect on serum calcium level at 12 ng/kg, po once daily for 5 times per week for 4 weeks relative to control; assay type: organism-based; details: in vivo, 1.2e-05 mg/kg, 672 h
How it was run: (§3)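 Female 8-month-old Sprague–Dawley rats, ovariectomized or sham-operated, n = 8 per group. Starting one day post-surgery, oral dosing at 0.75–12 ng/kg, five times per week for 4 weeks; vehicle was MCT at 1 mL/kg. At 24 h after the last dose, aortic blood was taken for serum calcium by autoanalyzer. Distal femur and lumbar spine BMD measured by DXA.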

[13] = tested on: Rattus norvegicus; test: Toxicity in ovariectomized matured Sprague-Dawley rat osteoporosis model assessed as effect on serum calcium level at 0.75 to 6 ng/kg, po once daily for 5 times per week for 4 weeks relative to control; assay type: organism-based; details: in vivo, 672 h; how it was run: as §3
[14] = tested on: Rattus norvegicus; test: Prevention of bone mineral density loss in distal femur of ovariectomized matured po dosed Sprague-Dawley rat osteoporosis model administered once daily for 5 times per week for 4 weeks; assay type: functional, organism-based; how it was run: as §3
[15] = Mean residence time in Sprague-Dawley rat at 100 ug/kg, po; assay type: ADME, organism-based; details: in vivo, 0.1 mg/kg
How it was run: (§4)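 Male Sprague–Dawley rats, 8 weeks old, fed, n = 3 per route. Single 100 µg/kg dose, iv in ethanol/Tween20/saline (10:2:88) or po in ethanol/MCT (1:9). Blood taken from the jugular vein and centrifuged to plasma. Drug extracted with diethyl ether and quantified by LC-MS/MS. Bioavailability given as F (%).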

[16] = AUC (infinity) in Sprague-Dawley rat at 100 ug/kg, po; assay type: ADME, organism-based; set-up: dose 100 ug/kg, time infinity, route oral; details: plasma, 0.1 mg/kg; how it was run: as §4
[17] = Half life in Sprague-Dawley rat at 100 ug/kg, po; assay type: ADME, organism-based; details: in vivo, 0.1 mg/kg; how it was run: as §4
[18] = Cmax in Sprague-Dawley rat at 100 ug/kg, po; assay type: ADME, organism-based; set-up: dose 100 ug/kg, route oral; details: in vivo, 0.1 mg/kg; how it was run: as §4
[19] = Oral bioavailability in Sprague-Dawley rat at 100 ug/kg; assay type: ADME, organism-based; details: in vivo, 0.1 mg/kg; how it was run: as §4
[20] = Volume of distribution at steady state in Sprague-Dawley rat at 100 ug/kg, iv; assay type: ADME, organism-based; details: in vivo, 0.1 mg/kg, read-out: Vdss; how it was run: as §4
[21] = Total clearance in Sprague-Dawley rat at 100 ug/kg, iv; assay type: ADME, organism-based; details: in vivo, 0.1 mg/kg; how it was run: as §4
[22] = Mean residence time in Sprague-Dawley rat at 100 ug/kg, iv; assay type: ADME, organism-based; details: in vivo, 0.1 mg/kg; how it was run: as §4
[23] = AUC (infinity) in Sprague-Dawley rat at 100 ug/kg, iv; assay type: ADME, organism-based; set-up: dose 100 ug/kg, time infinity, route intravenous; details: plasma, 0.1 mg/kg; how it was run: as §4
[24] = Half life in Sprague-Dawley rat at 100 ug/kg, iv; assay type: ADME, organism-based; details: in vivo, 0.1 mg/kg; how it was run: as §4
[25] = tested on: Rattus norvegicus; test: Toxicity in ovariectomized immatured Sprague-Dawley rat osteoporosis model assessed as effect on serum calcium level at 40 ng/kg, po once daily for 5 times per week for 4 weeks relative to control; assay type: organism-based; details: in vivo, 4e-05 mg/kg, 672 h; how it was run: as §1
[26] = tested on: Rattus norvegicus; test: Prevention of bone mineral density loss in ovariectomized immatured Sprague-Dawley rat osteoporosis model at 40 ng/kg, po once daily for 5 times per week for 4 weeks relative to control; assay type: functional; how it was run: as §2
[27] = Genotoxicity in micronucleus (unknown origin) by micronucleus assay
[28] = tested on: Salmonella typhimurium; test: Genotoxicity in Salmonella typhimurium by Ames test; assay type: toxicity, organism-based; details: salmonella enterica subsp. enterica serovar typhimurium
[29] = tested on: Rattus norvegicus; test: Toxicity in ovariectomized matured Sprague-Dawley rat osteoporosis model assessed as effect on body weight at 0.75 to 12 ng/kg, po once daily for 5 times per week for 4 weeks; assay type: organism-based; details: in vivo, 672 h
[30] = tested on: Rattus norvegicus; test: Toxicity in ovariectomized immatured Sprague-Dawley rat osteoporosis model assessed as effect on serum calcium level at 50 ng/kg, po once daily for 5 times per week for 4 weeks relative to control; assay type: organism-based; details: in vivo, 5e-05 mg/kg, 672 h; how it was run: as §1
[31] = tested on: Rattus norvegicus; test: Toxicity in ovariectomized immatured Sprague-Dawley rat osteoporosis model assessed as effect on serum calcium level at 25 ng/kg, po once daily for 5 times per week for 4 weeks relative to control; assay type: organism-based; details: in vivo, 2.5e-05 mg/kg, 672 h; how it was run: as §1
[32] = tested on: Rattus norvegicus; test: Prevention of bone mineral density loss in ovariectomized immatured Sprague-Dawley rat osteoporosis model at 50 ng/kg, po once daily for 5 times per week for 4 weeks relative to control; assay type: functional; how it was run: as §2
[33] = tested on: Rattus norvegicus; test: Prevention of bone mineral density loss in ovariectomized immatured Sprague-Dawley rat osteoporosis model at 25 ng/kg, po once daily for 5 times per week for 4 weeks relative to control; assay type: functional; how it was run: as §2

Compound: CCC(CC)(c1ccc(/C=C/C(O)(C(F)(F)F)C(F)(F)F)c(C)c1)c1ccc(-c2ccc(CC(=O)O)cc2)c(C)c1
Activity [1]: 6.9%
Activity [2]: 0.6%
Activity [3]: 89%
Activity [4]: 47%
Activity [5]: Dose-dependent effect

Compound: C=C1/C(=C\C=C2/CCC[C@]3(C)[C@@H]([C@H](C)CCCC(C)(C)O)CC[C@@H]23)C[C@@H](O)C[C@@H]1O [CALCITRIOL]
Activity [6]: 5.1%
Activity [7]: 2.5%
Activity [8]: 2.5%
Activity [9]: 58%
Activity [10]: 53%
Activity [11]: 4%

Compound: CCC(CC)(c1ccc(/C=C/C(O)(C(F)(F)F)C(F)(F)F)c(C)c1)c1ccc(-c2ccc(CC(=O)O)c(F)c2)c(C)c1
Activity [5]: Dose-dependent effect

MRT [15]: 28.3 h
AUC(0-inf) [16]: 1650 ng·h/mL
half-life [17]: 17.6 h
Cmax [18]: 54 ng/mL
bioavailability [19]: 95.1%
Vd [20]: 0.99 L/kg
clearance [21]: 1.51 mL/min/kg
MRT [22]: 11.2 h
AUC(0-inf) [23]: 1130 ng·h/mL
half-life [24]: 8.5 h
Compound: CCC(O)(/C=C/c1ccc(C(CC)(CC)c2ccc(-c3ccc(CC(=O)O)cn3)c(C)c2)cc1C)CC
Activity [12]: Toxic
Activity [13]: Non-toxic
Activity [14]: Dose-dependent effect
Activity [25]: 8.4%
Activity [2]: -2.9%
Activity [8]: 2.2%
Activity [26]: 198%
Activity [4]: 122%
Activity [11]: 172%
Activity [27]: Non-toxic
Activity [28]: Non-toxic
Activity [29]: Non-toxic

Compound: CCC(O)(/C=C/c1ccc(C(CC)(CC)c2ccc(-c3ccc(CC(=O)O)cc3)c(C)c2)cc1C)CC
Activity [30]: 8.7%
Activity [31]: 0.7%
Activity [32]: 81%
Activity [33]: 42%
Activity [5]: Dose-dependent effect
